5HT1a ag: human 5-HT1a receptor agonists, primary screen, cell-based, CHO, Ga15 NFAT-bla reporter; activation, % at 10 µM; AID 567, 2006; CHO 5-HT1a Ga15 NFAT-bla reporter, FRET ratio; 0% basal, 100% maximal reference agonist; hit rate 0.56% among 65,000; 5-hydroxytryptamine receptor 1A (Homo sapiens), P08908;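 active means activation above the screen-wide mean activation plus 3 SD, cut at about 19% in these data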
HEK293 NFkB inh: inhibitors of PMA/ionomycin-induced NF-kB reporter, primary screen, antigen receptor NF-kB inhibitor project, cell-based, HEK-293 luciferase reporter, luminescence. inhibition, % at 3 µM. hit rate 0.21% among 62,000. HEK-293 NF-kB luciferase reporter. AID 465, 2006;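 active means inhibition above the mean of all tested compounds plus 3 SD, cut at about 40% in these data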
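System – HEK-293 cells with stable firefly luciferase reporter driven by four HIV NF-kB elements · Doses – one dose, 3 µM · Schedule – 1 h compound pre-incubation, 16 h PMA/ionomycin at 37 °C · Technique – luminescence from luciferase substrate reagent · Measure – percent inhibition normalized per plate to DMSO and reference-inhibitor controls · Replicates – tested once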
5-HT1A blocker: human 5-HT1a receptor antagonists, primary screen, cell-based, CHO, Ga15 NFAT-bla reporter; 5-hydroxytryptamine receptor 1A (Homo sapiens), P08908; CHO 5-HT1a Ga15 NFAT-bla reporter, antagonist mode; inhibition, % at 10 µM; hit rate 0.68% among 62,000; AID 612, 2007;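 active means inhibition above the mean of all tested compounds plus 3 SD, cut at about 43% in these data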;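 further: receptor stimulated by 5-CT agonist at 100 nM near EC80; beta-lactamase reporter measured by ratiometric fluorescence of a cleavable substrate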
5HT1E ag: 5-HT1E receptor agonists, primary screen, cell-based, HTS; 5-hydroxytryptamine receptor 1E (Homo sapiens), P28566; CHO 5-HT1E Ga15 NFAT-bla reporter, FRET; 0% DMSO wells, 100% control agonist wells; activation, % at 6 µM; hit rate 0.69% among 65,000;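 active means activation above a set limit, the screen-wide mean activation plus 3 SD, cut at about 8.5% in these data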
Target sequence (P28566 whole entry, looked up): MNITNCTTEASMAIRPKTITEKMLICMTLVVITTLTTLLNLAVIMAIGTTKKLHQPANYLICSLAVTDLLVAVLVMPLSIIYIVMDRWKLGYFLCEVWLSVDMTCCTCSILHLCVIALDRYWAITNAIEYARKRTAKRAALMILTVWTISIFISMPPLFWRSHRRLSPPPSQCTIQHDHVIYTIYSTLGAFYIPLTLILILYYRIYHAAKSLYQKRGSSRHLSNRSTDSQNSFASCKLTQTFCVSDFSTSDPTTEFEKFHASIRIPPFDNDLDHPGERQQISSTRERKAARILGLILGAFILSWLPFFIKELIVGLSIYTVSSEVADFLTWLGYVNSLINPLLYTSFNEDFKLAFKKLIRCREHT
HTR1E antagonist: 5-HT1E receptor antagonists, primary screen, cell-based, HTS; AID 571, 2007; inhibition, % at 6 µM; CHO 5-HT1E Ga15 NFAT-bla reporter, FRET, antagonist; hit rate 0.99% among 65,000;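 active means inhibition above a set limit, the mean inhibition across every tested compound plus 3 SD, cut at about 29% in these data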;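 further: signal is the 460 over 535 nm emission ratio of beta-lactamase substrate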
SKBR3 24h inh: SK-BR-3 proliferation inhibitors, primary screen, cell-based, human, 24 h | viability, % at 10 µM | SK-BR-3 viability, CellTiter-Glo ATP luminescence; hits give low values | AID 847, 2007 | hit rate 0.47% among 41,000;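 active means viability at or below the median of all test compounds minus 3 SD, in both replicates if run twice, cut at about 45% in these data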
Of the large screens only hits and unclear results are named; the others gave an inactive call. Shown are actives, neighbours in structure and some others; about 2.9% of the full set was active somewhere.

Nc1c(C(=O)NC2CCCC2)c2nc3ccccc3nc2n1CC1CCCO1 (stereo unspecified)	5HT1a ag 28.1
COc1ccc(Cc2nccc3cc(OC)c(OC)cc23)cc1OC	HTR1E antagonist 41.3 (no result: HEK293 NFkB inh, 5-HT1A blocker)
CC1(C)CC(=O)C(C=NCCN2CCN(C(=O)Cc3ccc(F)cc3)CC2)=C(O)C1	none (no result: HEK293 NFkB inh, 5-HT1A blocker)
COc1cc(OC)cc(-n2nc(C(=O)N3CCC4(CC3)OCCO4)c3ccccc3c2=O)c1	none (no result: SKBR3 24h inh)
C=CCn1c(O)c(C=Nc2ccc(OC)cc2C)c(=O)[nH]c1=O	none
Cn1c(O)c(/C=N/c2ccccn2)c(=O)n(C)c1=O	none

Screening data: PubChem BioAssay, several laboratories
